KCNK3 inh – human KCNK3 channel inhibitors, primary screen, CHO cells, FluxOR thallium flux, B-score; B-score at 10 µM; Potassium channel subfamily K member 3 (Homo sapiens), O14649; 340,000 tested, 0.84% active; FluxOR fluorescence; active compounds read low; AID 602410, 2012;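 active = B-score under library mean minus 4 SD, starting fluorescence ratio at most library mean plus 5 SD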;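 note: more negative B-score means stronger inhibition of thallium flux through KCNK3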
KCNQ1 act – potentiators or activators of KCNQ1 channel, primary screen, cell-based, thallium flux, high-throughput; Potassium voltage-gated channel subfamily KQT member 1 (Homo sapiens), P51787; CHO-K1 KCNQ1, thallium flux FluxOR fluorescence; active compounds read high; B-score at 10 µM; 310,000 tested, 0.35% active;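 active = fluorescence ratio B-score, a plate-corrected score, at least three library SD, with initial intensity B-score within 5 SD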
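Doses: Single concentration per compound, DMSO matched to controls | Test system: KCNQ1-transfected CHO-K1 cells | Timing: 90 min dye loading and 20 min compound exposure, both at room temperature | Measured by: Kinetic FluxOR thallium fluorescence, 10-s 1-Hz baseline, 110-s post-stimulus read | Medium: Assay buffer with matched DMSO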
KCNQ1 block – inhibitors of human KCNQ1 channel, primary screen, cell-based, thallium flux, high-throughput; B-score at 10 µM; 310,000 tested, 1.3% active; AID 2642, 2010; Potassium voltage-gated channel subfamily KQT member 1 (Homo sapiens), P51787; CHO-K1 KCNQ1, FluxOR thallium flux fluorescence; active compounds read high;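 active = compounds whose thallium flux B-score, printed positive for inhibition, exceeds three library SD while starting fluorescence stays within three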;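 note: channel opened by potassium depolarization with thallium stimulus after 20 min compound exposure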
KCNK9 block – KCNK9 potassium channel inhibitors, primary screen, HEK293 cells, thallium flux. FluxOR thallium flux fluorescence; active compounds read low. B-score at 10 µM. 310,000 tested, 1.2% active. AID 488922, 2010;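 active = ratio B-score over 3 SD below the library mean, with starting fluorescence within 5 SD of its mean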;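 note: negative B-score means less thallium flux so channel inhibition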
Target sequence (Q9NPC2 whole entry, looked up): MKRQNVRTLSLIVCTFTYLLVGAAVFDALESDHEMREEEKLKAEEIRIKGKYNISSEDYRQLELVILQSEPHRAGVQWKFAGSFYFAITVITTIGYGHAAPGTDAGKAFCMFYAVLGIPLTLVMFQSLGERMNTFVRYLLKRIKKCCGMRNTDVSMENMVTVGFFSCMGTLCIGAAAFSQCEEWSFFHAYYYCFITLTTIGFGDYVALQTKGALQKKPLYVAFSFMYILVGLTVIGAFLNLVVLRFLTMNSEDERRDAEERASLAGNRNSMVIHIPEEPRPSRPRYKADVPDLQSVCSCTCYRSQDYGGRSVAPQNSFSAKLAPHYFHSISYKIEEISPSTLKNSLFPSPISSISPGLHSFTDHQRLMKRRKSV
hERG rescue – hERG rescue from dofetilide block, primary screen, cell-based, CHO-hERG, FluxOR thallium flux, dofetilide IC70; AID 1511, 2009; activation (rescue from dofetilide block), less the hit threshold, % at 10 µM; Voltage-gated inwardly rectifying potassium channel KCNH2 (Homo sapiens), Q12809; dofetilide IC70 present; 310,000 tested, 0.51% active;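 active = activation above the mean of controls blocked by dofetilide plus 5 SD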;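 note: thallium influx through hERG after potassium depolarization seen as dye fluorescence rise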
Cl transport mod – KCC2 cotransporter modulators, thallium flux, primary screen, cell-based, HEK293 KCC2, FluoZin-2 fluorescence, MLSMR. KCC2 cells, thallium flux FluoZin-2 fluorescence. 190,000 tested, 2.2% active. AID 1456, 2008. B-score of Tl+ flux slope (higher = more flux/activation; lower = inhibition) at 10 µM;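 active = thallium flux slope and its plate-corrected score both differing from the plate sample mean at a set confidence after two filtering rounds, in either direction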;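 note: slope of fluorescence scaled to starting intensity during 10 to 20 s after thallium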
KCNK9 block conf – KCNK9 potassium channel inhibitors, confirmation, HEK293 cells, thallium flux, duplicate | shares compounds with KCNK9 block | FluxOR thallium flux fluorescence | inhibition, % at 10 µM | 4,900 tested, 43% active;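 active = thallium signal inhibited by more than 5 SD of the compound-free buffer control wells, on both duplicate plates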
Kir21 sel – mouse Kir2.1 channel inhibition, confirmation, selectivity assay for KCNK9 modulator project, cell-based, HEK293, thallium flux; shares compounds with KCNK9 block; Kir2.1 cells, FluxOR thallium flux fluorescence; inhibition, % at 10 µM; 4,900 tested, 4% active; AID 492993, 2010;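 active = thallium signal drop more than 5 SD beyond the mean of the no-compound control wells, seen in both duplicate plates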;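 note: signal is fluorescence rise after thallium addition divided by baseline fluorescence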
KCNK9 uninduced – thallium flux in non-induced HEK293 cells, confirmation, counter-screen for KCNK9 inhibitor project, cell-based, second counter screen, non-induced KCNK9-HEK293 | shares compounds with KCNK9 block | FluxOR thallium flux | inhibition, % at 10 µM | 4,900 tested, 40% active | AID 492997, 2010;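 active = thallium signal drop beyond 5 SD of the untreated control mean, on both duplicate plates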
KCNK3 confirm – retest of human KCNK3 channel inhibitors, confirmation, CHO cells, FluxOR thallium flux, triplicate | shares compounds with KCNK3 inh | FluxOR fluorescence; 0% buffer, 100% carvedilol maximal block | ratio percent of control, % at 10 µM | 2,400 tested, 99% active | AID 651638, 2012;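 active = ratio percent of control, averaged over triplicates, above buffer control mean plus 5 SD, cut at about 64% in these data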;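 note: ratio is the fluorescence rise from min to max over baseline after thallium stimulus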
KCNK3 noninduced – thallium flux inhibition in non-induced cells, primary screen, counter-screen for KCNK3 inhibitor project, cell-based, non-induced KCNK3 line, FluxOR thallium, triplicate | shares compounds with KCNK3 inh | non-induced KCNK3 parental cells; active compounds read low | thallium flux ratio (lower = more inhibition) at 10 µM | 2,400 tested, 40% active | AID 651747, 2012;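 active = thallium flux ratio, averaged over three wells, more than 5 SD below the buffer control mean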;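 note: host cells are CHO cells without KCNK3 induction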
Hits are given with their value; . = inactive; / = no result given. In the library only some 4.1% were active in any assay of this set; here they are far more common.

SMILES | KCNK3 inh | KCNQ1 act | KCNQ1 block | KCNK9 block | hERG rescue | Cl transport mod | KCNK9 block conf | Kir21 sel | KCNK9 uninduced | KCNK3 confirm | KCNK3 noninduced
CC(C)(C)c1ccc(CSc2nnc(-c3ccccn3)n2Cc2ccco2)cc1 | . | . | . | -10.8 | . | . | 65.5% | 42.0% | 40.5% | 126.0 | 0.144
O=C(c1ccco1)N1c2ccccc2Sc2ccccc21 | -9.2 | . | . | -9.4 | . | . | 31% | . | 30% | 116 | .
CC(OC(=O)c1ccc(Br)c(S(=O)(=O)N2CCOCC2)c1)C(=O)NC1CCCCC1C (stereo not drawn) | . | . | . | . | . | / | / | / | / | / | /
CC1=NN(C(=O)COc2cc(C)ccc2C(C)C)C(O)(c2ccccc2)C1 (stereo not drawn) | -9.8 | . | . | -15 | . | . | 58% | . | 38% | 120 | 0.16
COc1ccc(CN(C)C(=O)c2oc3ccccc3c2CSC)cc1F | -11 | . | . | -12 | . | / | 67% | . | 30% | 104 | .
CCC(=O)N(CCC(c1ccco1)c1ccccc1OC)Cc1cccs1 (stereo not drawn) | -8.89 | . | . | -11.8 | . | . | 56.0% | . | 34.0% | 130.3 | 0.128
O=C(OC1CCN(c2ncc(C(F)(F)F)cc2Cl)CC1)c1ccc(Cl)cc1 | . | . | . | . | . | . | . | . | . | / | /
CCCCCCCCn1c2c(c(=N)c3ccccc31)CCC2 | . | . | 11 | -16.1 | . | . | 51.0% | 83.0% | . | 139.7 | 0.139
COc1cc2c(cc1OC)CN(C(=O)c1oc3ccccc3c1C)CC2 | -10 | . | . | -9.9 | . | / | 34% | . | 33% | 100 | .
COc1ccc(C)cc1NC(=O)CSc1nnc(-c2ccc(C)cc2)o1 | . | . | . | . | . | / | / | / | / | / | /
COc1ccc(/C=N/Nc2cc(C)nc3ccc(OC)cc23)c(OC)c1 | -13.6 | . | 14 | -16.4 | . | / | . | . | 38.0% | 151.0 | 0.109
CCC(C)(C)NC(=O)C(c1ccco1)N(C(=O)CNC(=O)c1cccs1)c1cccnc1 (stereo not drawn) | . | . | . | . | . | . | / | / | / | / | /
COc1ccccc1C(c1nnnn1Cc1ccco1)N1CCN(c2cccc(C)c2C)CC1 (stereo not drawn) | -11 | . | . | -14 | . | . | 43% | . | 38% | 130 | 0.14
COc1ccc(CN(C(=O)CSc2nnc(-c3c[nH]c4ccccc34)o2)c2ccc(F)cc2)cc1OC | -13.9 | . | . | -8.81 | . | . | . | . | . | 105.3 | 0.13
C[C@H](NC(=O)c1nc[nH]c1C(=O)N[C@@H](CCCCNC(=O)OC(C)(C)C)C(=O)OC(C)(C)C)C(=O)OCc1ccccc1 | . | . | . | . | . | / | / | / | / | / | /
O=C1N(C2CCCC2)C[C@@H]2C[C@@H](c3cn[nH]c3-c3ccc(Cl)cc3)N3CCC[C@@]123 | . | . | . | . | . | . | / | / | / | / | /
CCOC(=O)C1(CCOc2ccccc2)CCN(Cc2cc(OC)ccc2OC)CC1 | . | . | . | . | . | / | . | . | . | / | /
COc1ccc(Cl)cc1NC(=O)CN(C)Cc1cccs1 | -13 | . | . | -21 | . | / | 74% | . | 50% | 108 | .
O=C(OCC(=O)N(CCc1ccccc1)Cc1ccccc1)c1ccccc1O | -11.9 | . | 8 | -17.6 | . | / | 74.5% | . | 39.0% | 118.3 | .
COc1ccc(NC(=O)CSc2nnc(C3CCCCC3)n2-c2ccccc2)cc1 | . | . | . | . | . | . | . | . | . | / | /
O=C(COc1ccc2c(c1)OCO2)NC12CC3CC(CC(C3)C1)C2 | . | . | . | . | . | . | / | / | / | / | /
CN(C)/C=C(\C#N)C(=O)Nc1ccc(F)c(Cl)c1 | . | . | . | . | . | . | / | / | / | / | /
N#C/C(=C\c1ccc(OCC(N)=O)cc1)C(=O)NC1CC1 | . | . | . | . | . | / | / | / | / | / | /
COc1ccc(/C=N/NC(=O)c2ccc(C)cc2)cc1CN1CCN(c2ccc(F)cc2)CC1 | . | . | . | . | . | / | / | / | / | / | /
CCOC(=O)c1ccc2c(c1)nc(COc1ccc3ccccc3c1)n2CC | -10.5 | . | . | -13 | . | / | 59.0% | . | 44.5% | 124.7 | 0.132
SMILES | KCNK3 inh | KCNQ1 act | KCNQ1 block | KCNK9 block | hERG rescue | Cl transport mod | KCNK9 block conf | Kir21 sel | KCNK9 uninduced | KCNK3 confirm | KCNK3 noninduced
CN(c1ccccc1)S(=O)(=O)c1cccc(NC(=O)CN2CCCc3ccccc32)c1 | -9.78 | . | . | -11.1 | . | . | 49.5% | . | 24.0% | 113.0 | .
CC(C)N(C(=S)Nc1cccc(C(F)(F)F)c1)C(C)c1ccccn1 (stereo not drawn) | -11 | . | 12 | -17 | . | . | 77% | . | 44% | 133 | 0.12
Cc1ccc(S(=O)(=O)N(C)C)cc1NC(=O)c1cc(C(C)(C)C)nn1Cc1ccccc1 | -12 | . | . | -16 | . | . | 40% | . | 33% | 128 | 0.14
COC(=O)c1ccccc1CON1C(=O)C(C)(C)N(OCc2ccccc2C(=O)OC)C(=O)C1(C)C | . | . | . | . | . | . | . | . | . | / | /
Cc1ccc(C)c(-c2csc(N/N=C/c3ccco3)n2)c1 | -11 | . | . | -8.9 | . | . | 38% | . | 27% | 115 | 0.16
COc1ccc(-c2[nH]ncc2/C=C(/C#N)C(=O)NC2CCCCCC2)cc1 | . | . | . | . | . | . | . | . | . | / | /
O=C(NCc1cccnc1)C1CC(=O)N(c2ccc(Cl)cc2)C1 (stereo not drawn) | . | . | . | . | . | . | / | / | / | / | /
CCC(C)(C)n1nnnc1C(c1ccccc1OC)N1CCN(C(=O)c2ccco2)CC1 (stereo not drawn) | -13.4 | . | . | -14.1 | . | / | 68.5% | . | 36.5% | 105.7 | .
COc1ccc(S(=O)(=O)N2CCC(C(=O)N[C@@H](C)C(=O)NCc3ccc(F)cc3)CC2)cc1 | . | . | . | . | . | / | / | / | / | / | /

Screening data as filed in PubChem BioAssay.
